Reference: ChEMBL document CHEMBL5303300, “EUbOPEN Chemogenomics Library - Multiplex” (2023)
Where “and” joins values, the source holds several entries; their conditions need not be identical. Identical values can stand only once.

Key:
Fibroblast = test: Multiplex assay against human fibroblast; type: toxicity, cell-based; settings: number of replicates 2
Outline: (§1)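 Live cells were stained at seeding with Hoechst33342, BioTracker Green Microtubule Cytoskeleton Dye, MitoTracker Red and Annexin V Alexa Fluor 680. Following compound addition, they were imaged on a CQ1 microscope at 37°C and 5% CO2 and gated by CellPathfinder machine learning into Hoechst high-intensity objects or normal cells, with normal cells split into healthy, pyknosed or fragmented nuclei and pyknosed cells into mitotic or apoptotic. Tubulin, mitochondrial-mass and membrane-permeability phenotypes are per cents of healthy-nucleus cells.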

HEK-293T = test: Multiplex assay against HEK293T; type: toxicity, cell-based; settings: human, number of replicates 2; outline: as §1
[1] = 12 h, 1 µM, compound concentration 1 uM
[2] = 12 h, 10 µM, compound concentration 10 uM
[3] = 24 h, 1 µM, compound concentration 1 uM
[4] = 24 h, 10 µM, compound concentration 10 uM
[5] = 48 h, 1 µM, compound concentration 1 uM
[6] = 48 h, 10 µM, compound concentration 10 uM

COc1ccccc1-c1cc(Nc2cccc(CS(N)(=O)=O)c2)ncn1
Population Apoptotic (%) (Fibroblast; [1]): 36% and 33% | Population Fragmented Nuclei (%) (Fibroblast; [1]): 4% and 7% | Population Healthy Nuclei (%) (Fibroblast; [1]): 78% and 68% | Population Hoechst High Intensity Objects (%) (Fibroblast; [1]): 0% | Population Membrane Permeable-Phenotype (%) (Fibroblast; [1]): 8% and 2% | Population Mitochondria Different-Phenotype (%) (Fibroblast; [1]): 1% and 0% | Population Mitotic Cells (%) (Fibroblast; [1]): 63% and 66% | Population Normal (%) (Fibroblast; [1]): 100% and 99% | Population Pyknosed Nuclei (%) (Fibroblast; [1]): 16% and 24% | Population Tubulin-Different-Phenotype (%) (Fibroblast; [1]): 13% and 7% | Total Cell Count (Fibroblast; [1]): 202 and 230 | Population Apoptotic (%) (Fibroblast; [2]): 46% and 42% | Population Fragmented Nuclei (%) (Fibroblast; [2]): 4% and 7% | Population Healthy Nuclei (%) (Fibroblast; [2]): 77% and 71% | Population Hoechst High Intensity Objects (%) (Fibroblast; [2]): 0% | Population Membrane Permeable-Phenotype (%) (Fibroblast; [2]): 7% and 5% | Population Mitochondria Different-Phenotype (%) (Fibroblast; [2]): 0% and 1% | Population Mitotic Cells (%) (Fibroblast; [2]): 53% and 57% | Population Normal (%) (Fibroblast; [2]): 100% and 99% | Population Pyknosed Nuclei (%) (Fibroblast; [2]): 17% and 21% | Population Tubulin-Different-Phenotype (%) (Fibroblast; [2]): 17% and 19% | Total Cell Count (Fibroblast; [2]): 181 and 214 | Population Apoptotic (%) (Fibroblast; [3]): 41% and 49% | Population Fragmented Nuclei (%) (Fibroblast; [3]): 6% and 10% | Population Healthy Nuclei (%) (Fibroblast; [3]): 75% and 64% | Population Hoechst High Intensity Objects (%) (Fibroblast; [3]): 0% | Population Membrane Permeable-Phenotype (%) (Fibroblast; [3]): 5% and 7% | Population Mitochondria Different-Phenotype (%) (Fibroblast; [3]): 2% and 0% | Population Mitotic Cells (%) (Fibroblast; [3]): 58% and 50% | Population Normal (%) (Fibroblast; [3]): 100% and 99% | Population Pyknosed Nuclei (%) (Fibroblast; [3]): 18% and 25% | Population Tubulin-Different-Phenotype (%) (Fibroblast; [3]): 15% and 12% | Total Cell Count (Fibroblast; [3]): 194 and 245 | Population Apoptotic (%) (Fibroblast; [4]): 61% and 55% | Population Fragmented Nuclei (%) (Fibroblast; [4]): 10% and 9% | Population Healthy Nuclei (%) (Fibroblast; [4]): 76% and 68% | Population Hoechst High Intensity Objects (%) (Fibroblast; [4]): 0% | Population Membrane Permeable-Phenotype (%) (Fibroblast; [4]): 1% | Population Mitochondria Different-Phenotype (%) (Fibroblast; [4]): 3% and 4% | Population Mitotic Cells (%) (Fibroblast; [4]): 38% and 44% | Population Normal (%) (Fibroblast; [4]): 100% | Population Pyknosed Nuclei (%) (Fibroblast; [4]): 12% and 21% | Population Tubulin-Different-Phenotype (%) (Fibroblast; [4]): 18% and 15% | Total Cell Count (Fibroblast; [4]): 202 and 214 | Population Apoptotic (%) (Fibroblast; [5]): 66% and 56% | Population Fragmented Nuclei (%) (Fibroblast; [5]): 5% and 14% | Population Healthy Nuclei (%) (Fibroblast; [5]): 78% and 67% | Population Hoechst High Intensity Objects (%) (Fibroblast; [5]): 0% | Population Membrane Permeable-Phenotype (%) (Fibroblast; [5]): 4% and 6% | Population Mitochondria Different-Phenotype (%) (Fibroblast; [5]): 0% | Population Mitotic Cells (%) (Fibroblast; [5]): 33% and 43% | Population Normal (%) (Fibroblast; [5]): 99% | Population Pyknosed Nuclei (%) (Fibroblast; [5]): 15% and 18% | Population Tubulin-Different-Phenotype (%) (Fibroblast; [5]): 8% and 5% | Total Cell Count (Fibroblast; [5]): 192 and 250 | Population Apoptotic (%) (Fibroblast; [6]): 78% and 80% | Population Fragmented Nuclei (%) (Fibroblast; [6]): 9% | Population Healthy Nuclei (%) (Fibroblast; [6]): 83% and 74% | Population Hoechst High Intensity Objects (%) (Fibroblast; [6]): 0% | Population Membrane Permeable-Phenotype (%) (Fibroblast; [6]): 3% and 9% | Population Mitochondria Different-Phenotype (%) (Fibroblast; [6]): 1% | Population Mitotic Cells (%) (Fibroblast; [6]): 21% and 20% | Population Normal (%) (Fibroblast; [6]): 100% | Population Pyknosed Nuclei (%) (Fibroblast; [6]): 6% and 16% | Population Tubulin-Different-Phenotype (%) (Fibroblast; [6]): 16% and 26% | Total Cell Count (Fibroblast; [6]): 203 and 209 | Population Apoptotic (%) (HEK-293T; [1]): 35% and 36% | Population Fragmented Nuclei (%) (HEK-293T; [1]): 4% and 2% | Population Healthy Nuclei (%) (HEK-293T; [1]): 85% | Population Hoechst High Intensity Objects (%) (HEK-293T; [1]): 6% and 7% | Population Membrane Permeable-Phenotype (%) (HEK-293T; [1]): 3% and 5% | Population Mitochondria Different-Phenotype (%) (HEK-293T; [1]): 15% and 14% | Population Mitotic Cells (%) (HEK-293T; [1]): 64% | Population Normal (%) (HEK-293T; [1]): 93% and 92% | Population Pyknosed Nuclei (%) (HEK-293T; [1]): 10% and 12% | Population Tubulin-Different-Phenotype (%) (HEK-293T; [1]): 56% and 48% | Total Cell Count (HEK-293T; [1]): 807 and 675 | Population Apoptotic (%) (HEK-293T; [2]): 32% and 34% | Population Fragmented Nuclei (%) (HEK-293T; [2]): 4% and 5% | Population Healthy Nuclei (%) (HEK-293T; [2]): 87% and 84% | Population Hoechst High Intensity Objects (%) (HEK-293T; [2]): 7% | Population Membrane Permeable-Phenotype (%) (HEK-293T; [2]): 3% | Population Mitochondria Different-Phenotype (%) (HEK-293T; [2]): 26% and 28% | Population Mitotic Cells (%) (HEK-293T; [2]): 67% and 65% | Population Normal (%) (HEK-293T; [2]): 92% | Population Pyknosed Nuclei (%) (HEK-293T; [2]): 8% and 10% | Population Tubulin-Different-Phenotype (%) (HEK-293T; [2]): 61% and 74% | Total Cell Count (HEK-293T; [2]): 665 and 582 | Population Apoptotic (%) (HEK-293T; [3]): 35% and 34% | Population Fragmented Nuclei (%) (HEK-293T; [3]): 5% and 4% | Population Healthy Nuclei (%) (HEK-293T; [3]): 86% and 88% | Population Hoechst High Intensity Objects (%) (HEK-293T; [3]): 6% and 8% | Population Membrane Permeable-Phenotype (%) (HEK-293T; [3]): 3% and 2%
